Our source for the Activity, inhibition and IC50 values is ChEMBL document CHEMBL1140765, “Synthesis and biological evaluation of 2-trifluoromethyl/sulfonamido-5,6-diaryl substituted imidazo[2,1-b]-1,3,4-thiadiazoles: a novel class of cyclooxygenase-2 inhibitors” (Bioorg Med Chem, 2008).

Structures are written as SMILES. Some results are limits rather than exact numbers.

For test [1], the system named is Rattus norvegicus. Kind of test: Antiinflammatory activity in Albino rat assessed as reduction of carrageenan-induced paw edema volume at 10 mg/kg, po after 2 hrs. The test is classed as functional. Further details: scale not given: the % may be the effect or the level left. Put shortly:
(§1)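 Male albino rats, six per group, were dosed orally. One hour later they received a subplantar injection of 0.05 mL of 1% carrageenan in 0.9% sterile solution into the left hind paw. Paw volume was read by digital plethysmometer at 0, 2 and 4 h. Percent reduction was calculated as (1 − treated/vehicle control edema volume) × 100, and values are given as mean ± SE.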
In general terms: In the carrageenan paw model, swelling and tenderness develop within hours.

In test [2] the target is T1, Prostaglandin G/H synthase 1 (Ovis aries) (UniProt P05979).
T1 sequence (whole entry): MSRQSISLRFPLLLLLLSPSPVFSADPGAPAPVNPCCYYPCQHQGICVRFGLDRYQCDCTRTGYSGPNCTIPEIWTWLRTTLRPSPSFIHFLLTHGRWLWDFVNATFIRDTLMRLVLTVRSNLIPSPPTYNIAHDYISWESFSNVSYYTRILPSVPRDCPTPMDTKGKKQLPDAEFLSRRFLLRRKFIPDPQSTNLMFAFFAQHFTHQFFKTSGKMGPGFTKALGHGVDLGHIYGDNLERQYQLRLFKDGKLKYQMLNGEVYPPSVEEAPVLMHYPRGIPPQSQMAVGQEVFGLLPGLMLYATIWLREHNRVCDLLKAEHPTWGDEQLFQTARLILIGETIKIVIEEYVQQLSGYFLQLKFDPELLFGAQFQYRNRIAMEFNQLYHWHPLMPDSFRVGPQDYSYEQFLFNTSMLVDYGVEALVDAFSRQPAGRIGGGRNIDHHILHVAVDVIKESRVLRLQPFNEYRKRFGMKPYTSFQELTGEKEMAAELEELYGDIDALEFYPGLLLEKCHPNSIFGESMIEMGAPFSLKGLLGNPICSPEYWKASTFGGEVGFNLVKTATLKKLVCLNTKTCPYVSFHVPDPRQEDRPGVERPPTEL
As to the kind of experiment: Inhibition of ovine COX1 at 10 uM. Put shortly: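 Ovine COX-1 activity was measured with a colorimetric inhibitor assay kit that reads the enzyme's peroxidase component. Oxidized TMPD was monitored at 590 nm during reduction of PGG2 to PGH2. Runs were done in duplicate.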

The subject of test [3] is Rattus norvegicus. Kind of test: Antiinflammatory activity in Albino rat assessed as reduction of carrageenan-induced paw edema volume at 10 mg/kg, po after 4 hrs. The test is classed as functional. Further details: scale not given: the % may be the effect or the level left. In outline: as §1
Test [4] has as its target T2, Prostaglandin G/H synthase 1 (Ovis aries, UniProt P05979).
T2 sequence (P05979 whole entry): T1 sequence (whole entry)
Kind of test: Inhibition of ovine COX1. In outline: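 Ovine enzyme, colorimetric kit assay read through the peroxidase component: oxidised TMPD appearing during PGG2 to PGH2 reduction monitored at 590 nm; values reported as IC50 in µM, duplicate experiments.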

A word on the inhibition: it is how much of the control response was suppressed. By IC50 is commonly meant the point on the concentration scale where inhibition reaches its midpoint. For the compound `CS(=O)(=O)c1ccc(-c2nc3sc(C(F)(F)F)nn3c2-c2ccccc2)cc1`, the Activity in test [1] was found to be 46.73%; in test [3] it was 70.09%. The compound further yielded an inhibition in test [2] of 8.6%. Moreover, the IC50 in test [4] is more than 50 µM.
Take `COc1ccc(-c2c(-c3ccccc3)nc3sc(C(F)(F)F)nn23)cc1`: the Activity in test [1] worked out at 29.62%; in test [3] it was 42.32%. The inhibition in test [2] was found to be 30.6%.
On to `Cc1ccc(-c2cc(C(F)(F)F)nn2-c2ccc(S(N)(=O)=O)cc2)cc1` [CELECOXIB], for which the results for the Activity in test [1] and in test [3] were 48.31% and 64.83%, respectively.
Turning to `COc1ccc(-c2nc3sc(C(F)(F)F)nn3c2-c2ccc(OC)cc2)cc1`, the results for the Activity in test [1] and in test [3] were 38.03% and 48.78%, respectively. The same compound had an inhibition in test [2] of 15.5%.
For `CSc1ccc(-c2nc3sc(C(F)(F)F)nn3c2-c2ccccc2)cc1`, in that order: 37.64%, 54.16% and 14.2%.
Consider `COc1ccc(-c2c(-c3ccc(S(C)(=O)=O)cc3)nc3sc(S(N)(=O)=O)nn23)cc1`, for which the figures for the Activity in test [1] and in test [3] were 54.28% and 61.29%, respectively. This compound came in with an inhibition in test [2] of 13.3%. Also, the IC50 in test [4] is more than 50 µM.
`COc1ccc(-c2c(-c3ccc(F)cc3)nc3sc(S(N)(=O)=O)nn23)cc1`: the Activity in test [1] was 43.49%; in test [3], 51.72%. The same compound returned an inhibition in test [2] of 12.9%.
On the same counts, the results for `COc1ccc(-c2nc3sc(S(N)(=O)=O)nn3c2-c2ccc(OC)cc2)cc1` are 24.68%, 37.05% and 28.1%.
For `COc1ccc(-c2c(-c3ccc(SC)cc3)nc3sc(C(F)(F)F)nn23)cc1`, in that order: 42.38%, 66.16% and 10.5%.
